Results published in ChEMBL document CHEMBL4190346, “Structure-based design, synthesis, and biological evaluation of withaferin A-analogues as potent apoptotic inducers” (Eur J Med Chem, 2017).
The source made the active and inactive calls. The calls are words filed in the database; no cut-off is given here.

How the values were obtained:
HeLa [1] = test: Cytotoxicity against human HeLa cells assessed as reduction in cell viability using compound addition to cell culture cells in log phase of growth and incubated for 48 hrs by MTT assay; assay type: functional, cell-based; details: Homo sapiens, HeLa, 48 h; read-out: IC50
A549 [2] = test: Cytotoxicity against human A549 cells assessed as reduction in cell viability using compound addition to cell culture cells in log phase of growth and incubated for 48 hrs by MTT assay; assay type: functional, cell-based; details: Homo sapiens, A549, 48 h; read-out: IC50
MCF7 [3] = test: Cytotoxicity against human MCF7 cells assessed as reduction in cell viability using compound addition to cell culture cells in log phase of growth and incubated for 48 hrs by MTT assay; assay type: functional, cell-based; details: Homo sapiens, MCF7, 48 h; read-out: IC50
Vero [4] = test: Cytotoxicity against African green monkey Vero cells assessed as reduction in cell viability using compound addition to cell culture cells in log phase of growth and incubated for 48 hrs by MTT assay; assay type: cell-based, Chlorocebus sabaeus; details: Chlorocebus sabaeus, Vero, 48 h; read-out: IC50
MCF7 [5] = test: Ratio of IC50 for cytotoxicity against human MCF7 cells incubated for 48 hrs to IC50 for cytotoxicity against human MCF7 cells incubated for 72 hrs; assay type: functional
MCF7 (Homo sapiens) [6] = test: Ratio of IC50 for cytotoxicity against human MCF7 cells incubated for 48 hrs to IC50 for cytotoxicity against human MCF7 cells incubated for 72 hrs
MCF7 (Homo sapiens) [7] = test: as above; remark: listed apart in the source
HeLa [8] = test: Cytotoxicity against human HeLa cells assessed as reduction in cell viability using compound addition to cell culture cells in lag phase of growth and incubated for 48 hrs by MTT assay; assay type: functional, cell-based; details: Homo sapiens, HeLa, 48 h; read-out: IC50
A549 [9] = test: Cytotoxicity against human A549 cells assessed as reduction in cell viability using compound addition to cell culture cells in lag phase of growth and incubated for 48 hrs by MTT assay; assay type: functional, cell-based; details: Homo sapiens, A549, 48 h; read-out: IC50
MCF7 [10] = test: Cytotoxicity against human MCF7 cells assessed as reduction in cell viability using compound addition to cell culture cells in lag phase of growth and incubated for 48 hrs by MTT assay; assay type: functional, cell-based; details: Homo sapiens, MCF7, 48 h; read-out: IC50
Vero [11] = test: Cytotoxicity against African green monkey Vero cells assessed as reduction in cell viability using compound addition to cell culture cells in lag phase of growth and incubated for 48 hrs by MTT assay; assay type: cell-based, Chlorocebus sabaeus; details: Chlorocebus sabaeus, Vero, 48 h; read-out: IC50
HeLa [12] = test: Induction of apoptosis in human HeLa cells assessed as […] by measuring pNA release level at 32 uM incubated for 8 hrs using c-DEVD-pNA substrate by colorimetric assay; assay type: functional, cell-based
Outline: (§1)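 HeLa cells in DMEM with 10% FBS were exposed for 4 h (fixed 24 or 32 level for 8 h). Staurosporine for 4 h served as the positive control. Cells were lysed at 4 °C for 10 min and centrifuged, and supernatant protein was measured by Bradford. Caspase-3 activity was read colorimetrically as nmol pNA/min/mL, with treated/untreated OD ratios. Values are means ± SD of three independent experiments in triplicate.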

HeLa [13] = test: Induction of apoptosis in human HeLa cells assessed as increase in caspase-3 activity by measuring pNA release level at 8 uM incubated for 4 hrs using c-DEVD-pNA substrate by colorimetric assay; assay type: functional; outline: as §1
HeLa [14] = test: Induction of apoptosis in human HeLa cells assessed as increase in caspase-3 activity by measuring pNA release level at 12 uM incubated for 4 hrs using c-DEVD-pNA substrate by colorimetric assay; assay type: functional; outline: as §1
HeLa [15] = test: Induction of apoptosis in human HeLa cells assessed as increase in caspase-3 activity by measuring pNA release level at 16 uM incubated for 4 hrs using c-DEVD-pNA substrate by colorimetric assay; assay type: functional; outline: as §1
HeLa [16] = test: Induction of apoptosis in human HeLa cells assessed as increase in caspase-3 activity by measuring pNA release level at 24 uM incubated for 4 hrs using c-DEVD-pNA substrate by colorimetric assay; assay type: functional; outline: as §1
HeLa [17] = test: Induction of apoptosis in human HeLa cells assessed as increase in caspase-3 activity by measuring pNA release level at 32 uM incubated for 4 hrs using c-DEVD-pNA substrate by colorimetric assay; assay type: functional; outline: as §1

| Compound | IC50 (HeLa [1]) [µM] | IC50 (A549 [2]) [µM] | IC50 (MCF7 [3]) [µM] | IC50 (Vero [4]) [µM] | Ratio IC50 (MCF7 [5]) | Ratio IC50 (MCF7 (Homo sapiens) [6]) | Ratio IC50 (MCF7 (Homo sapiens) [7]) | IC50 (HeLa [8]) [µM] | IC50 (A549 [9]) [µM] | IC50 (MCF7 [10]) [µM] | IC50 (Vero [11]) [µM] | Activity (HeLa [12]) | Activity (HeLa [13]) [nmol/min/mL] | Activity (HeLa [14]) [nmol/min/mL] | Activity (HeLa [15]) [nmol/min/mL] | Activity (HeLa [16]) [nmol/min/mL] | Activity (HeLa [17]) [nmol/min/mL] |
| --- | --- | --- | --- | --- | --- | --- | --- | --- | --- | --- | --- | --- | --- | --- | --- | --- | --- |
| CC1=C(CO)C(=O)O[C@@H]([C@@H](C)[C@H]2CC[C@H]3[C@@H]4C[C@@H](O)[C@]5(C=O)C=CC(=O)[C@]5(C)[C@H]4CC[C@]23C)C1 | > 40 | > 40 | > 40 | > 40 | >3 | >3 | >3 |  |  |  |  |  |  |  |  |  |  |
| CC1=C(CO)C(=O)O[C@@H]([C@@H](C)[C@H]2CC[C@H]3[C@@H]4C[C@H]5O[C@]56[C@@H](O)[C@@H](N(Cc5ccccc5)Cc5ccccc5)CC(=O)[C@]6(C)[C@H]4CC[C@]23C)C1 | > 40 | > 40 | 18.5 | 15.6 | >3 | >3 | >3 | 22.2 | 40 | 15.4 | 32.9 |  |  |  |  |  |  |
| CCCC(=O)OCC1=C(C)C[C@H]([C@@H](C)[C@H]2CC[C@H]3[C@@H]4C[C@H]5O[C@]56[C@@H](O)C=CC(=O)[C@]6(C)[C@H]4CC[C@]23C)OC1=O | 1.2 | 2.2 | 1 | 0.5 |  |  |  | 1.9 | 2.6 | 2.4 | 0.7 | Active | 0.54 | 0.72 | 1.22 | 1.24 | 1.33 |
| CCC(=O)OCC1=C(C)C[C@H]([C@@H](C)[C@H]2CC[C@H]3[C@@H]4C[C@H]5O[C@]56[C@@H](OC(=O)CC)C=CC(=O)[C@]6(C)[C@H]4CC[C@]23C)OC1=O | 1.1 | 4.1 | 1.1 | 0.8 |  |  |  | 2.1 | 2.6 | 2.4 | 1.5 | Active | 0.58 | 1.1 | 2.3 | 1.6 | 1.7 |
| CC1=C(CO)C(=O)O[C@@H]([C@@H](C)[C@H]2CC[C@H]3[C@@H]4C[C@H]5O[C@]56[C@@H](O)C=C[C@@H](O)[C@]6(C)[C@H]4CC[C@]23C)C1 | 17.5 | 17.3 | 7.5 | 6 | >3 | >3 | >3 | 15.8 | > 40 | 16.8 | 7.1 |  |  |  |  |  |  |
| CCCCCCCC(=O)OCC1=C(C)C[C@H]([C@@H](C)[C@H]2CC[C@H]3[C@@H]4C[C@H]5O[C@]56[C@@H](OC(=O)CCCCCCC)C=CC(=O)[C@]6(C)[C@H]4CC[C@]23C)OC1=O | > 40 | > 40 | 33.5 | 18.3 | >3 | >3 | >3 | 33.8 | > 40 | 23.8 | 3.3 |  |  |  |  |  |  |
| CC1=C(COC(=O)CBr)C(=O)O[C@@H]([C@@H](C)[C@H]2CC[C@H]3[C@@H]4C[C@H]5O[C@]56[C@@H](O)C=CC(=O)[C@]6(C)[C@H]4CC[C@]23C)C1 | 4.9 | 4.8 | 0.9 | 1.6 | >3 | >3 | >3 | 2.1 | 3.9 | 1.2 | 1.1 |  |  |  |  |  |  |
